Measurements: ChEMBL document CHEMBL1136923, “Highly potent, orally available anti-inflammatory broad-spectrum chemokine inhibitors” (J Med Chem, 2009)

Tests used:
Mus musculus [1] = experiment: Antiinflammatory activity in mouse assessed as inhibition of LPS-induced TNFalpha upregulation at 0.0025 mg, sc measured 2 hrs after LPS challenge; type: functional
Procedure, shortened: (§1)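 Murine sublethal endotoxemia: LPS given intraperitoneally, with serum TNF-α measured 2 h after the LPS injection as the end point. Compound was given subcutaneously or orally. Vehicle was 0.6% DMSO and 1% carboxymethylcellulose (final concentrations) in sterile water. Effect is reported as % relative to control.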

Mus musculus [2] = experiment: Antiinflammatory activity in mouse assessed as inhibition of LPS-induced TNFalpha upregulation at 0.0075 mg, po measured 2 hrs after LPS challenge; type: functional; procedure, shortened: as §1
Mus musculus [3] = experiment: Antiinflammatory activity in mouse assessed as inhibition of LPS-induced TNFalpha upregulation at 0.000225 mg, sc measured 2 hrs after LPS challenge; type: functional
Procedure, shortened: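 Murine sublethal endotoxemia: LPS given intraperitoneally, serum TNF-α measured 2 h after LPS injection. Compound vehicle 0.6% DMSO plus 1% carboxymethylcellulose (final concentrations) in sterile water.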

[4] = target: C-C chemokine receptor type 5 (Homo sapiens) (UniProt P51681); experiment: Antagonist activity at CCR5 in human THP1 cells assessed as inhibition of CCL5-induced chemotaxis at 0.01 nM after 2 hrs by microtiter format trans-well migration assay; type: functional, cell-based; conditions: THP-1
Sequence of C-C chemokine receptor type 5 (Homo sapiens) (P51681 whole entry, looked up): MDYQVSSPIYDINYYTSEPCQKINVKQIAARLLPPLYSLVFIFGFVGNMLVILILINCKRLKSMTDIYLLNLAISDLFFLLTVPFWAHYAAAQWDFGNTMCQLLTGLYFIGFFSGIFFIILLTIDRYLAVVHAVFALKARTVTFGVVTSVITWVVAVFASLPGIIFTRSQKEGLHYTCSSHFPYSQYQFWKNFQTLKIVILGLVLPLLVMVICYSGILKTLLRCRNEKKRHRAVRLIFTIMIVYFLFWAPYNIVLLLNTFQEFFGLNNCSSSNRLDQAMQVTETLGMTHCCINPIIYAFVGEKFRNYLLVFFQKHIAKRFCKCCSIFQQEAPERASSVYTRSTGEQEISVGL
Procedure, shortened: (§2)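 Microtiter trans-well migration assay in Gey's balanced salt solution with 1 mg/mL endotoxin-free BSA, no fetal calf serum. Migration ran 2 h at 37 °C. Compounds dissolved in DMSO and added to both top and bottom compartments, final DMSO 1%.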

Mus musculus [5] = experiment: Antiinflammatory activity in mouse assessed as inhibition of LPS-induced TNFalpha upregulation at 0.0075 mg, sc measured 2 hrs after LPS challenge; type: functional; procedure, shortened: as §1
[6] = target: T1, C5a anaphylatoxin chemotactic receptor 1 (Homo sapiens) (UniProt P21730); experiment: Antagonist activity at C5a receptor in human PMNC assessed as inhibition of C5a-induced chemotaxis at 10 nM after 2 hrs by microtiter format trans-well migration assay; type: functional; procedure, shortened: as §2
T1 sequence (whole entry): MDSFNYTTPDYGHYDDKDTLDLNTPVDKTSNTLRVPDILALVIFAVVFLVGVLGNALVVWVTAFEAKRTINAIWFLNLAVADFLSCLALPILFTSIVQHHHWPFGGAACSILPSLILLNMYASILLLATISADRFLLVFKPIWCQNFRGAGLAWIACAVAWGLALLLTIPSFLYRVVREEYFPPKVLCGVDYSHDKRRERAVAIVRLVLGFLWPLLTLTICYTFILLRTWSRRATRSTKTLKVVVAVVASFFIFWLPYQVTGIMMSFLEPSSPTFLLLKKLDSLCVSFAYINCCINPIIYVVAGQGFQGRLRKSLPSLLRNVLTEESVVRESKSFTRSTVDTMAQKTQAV

Mus musculus [7] = experiment: Antiinflammatory activity in sc dosed mouse assessed as inhibition of LPS-induced TNFalpha upregulation measured 2 hrs after LPS challenge; type: functional
[8] = target: C-X-C chemokine receptor type 4 (Homo sapiens) (UniProt P61073); experiment: Antagonist activity at CXCR4 in human THP1 cells assessed as inhibition of CXCL12-induced chemotaxis at 1 nM after 2 hrs by microtiter format trans-well migration assay; type: functional, cell-based; conditions: THP-1; procedure, shortened: as §2
Sequence of C-X-C chemokine receptor type 4 (Homo sapiens) (P61073 whole entry): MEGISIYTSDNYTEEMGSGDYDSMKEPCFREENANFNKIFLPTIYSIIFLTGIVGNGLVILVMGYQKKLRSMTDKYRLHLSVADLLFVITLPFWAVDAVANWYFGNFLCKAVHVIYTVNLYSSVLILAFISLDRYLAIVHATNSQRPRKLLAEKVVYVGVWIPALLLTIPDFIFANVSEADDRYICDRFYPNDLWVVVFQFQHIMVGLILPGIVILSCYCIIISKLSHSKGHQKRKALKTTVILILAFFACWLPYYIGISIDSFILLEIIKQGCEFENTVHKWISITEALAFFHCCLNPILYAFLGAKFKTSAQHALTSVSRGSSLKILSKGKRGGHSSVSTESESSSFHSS

[9] = target: C-C chemokine receptor type 2 (Homo sapiens) (UniProt P41597); experiment: Antagonist activity at CCR2 in human THP1 cells assessed as inhibition of CCL2-induced chemotaxis at 1 nM after 2 hrs by microtiter format trans-well migration assay; type: functional, cell-based; conditions: THP-1; procedure, shortened: as §2
Sequence of C-C chemokine receptor type 2 (Homo sapiens) (P41597 whole entry, looked up): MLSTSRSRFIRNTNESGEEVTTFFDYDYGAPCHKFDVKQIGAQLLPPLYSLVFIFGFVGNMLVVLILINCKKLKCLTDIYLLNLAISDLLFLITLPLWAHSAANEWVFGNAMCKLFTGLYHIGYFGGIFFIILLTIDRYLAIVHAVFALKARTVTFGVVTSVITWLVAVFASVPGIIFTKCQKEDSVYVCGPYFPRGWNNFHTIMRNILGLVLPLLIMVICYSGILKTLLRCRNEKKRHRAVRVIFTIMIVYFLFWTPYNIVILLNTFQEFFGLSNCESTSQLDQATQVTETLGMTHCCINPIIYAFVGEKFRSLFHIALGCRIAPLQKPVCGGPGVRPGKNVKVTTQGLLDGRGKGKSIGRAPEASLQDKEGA

Mus musculus [10] = experiment: Antiinflammatory activity in po dosed mouse assessed as inhibition of LPS-induced TNFalpha upregulation measured 2 hrs after LPS challenge; type: functional
Mus musculus [11] = experiment: Antiinflammatory activity in mouse assessed as inhibition of LPS-induced TNFalpha upregulation at 0.025 mg, po measured 2 hrs after LPS challenge; type: functional; procedure, shortened: as §1
Mus musculus [12] = experiment: Antiinflammatory activity in sc dosed mouse assessed as inhibition of LPS-induced TNFalpha upregulation measured 2 hrs after LPS challenge relative to control; type: functional
Procedure, shortened: (§3)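 Murine sublethal LPS endotoxemia screen. LPS is injected intraperitoneally and serum TNF-α is measured 2 h later as the end point. Compound is given subcutaneously or orally in a vehicle of 0.6% DMSO plus 1% carboxymethylcellulose (final concentrations) in sterile water. Values are % relative to control.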

Mus musculus [13] = experiment: Antiinflammatory activity in mouse assessed as inhibition of LPS-induced TNFalpha upregulation at 830 pg, sc measured 2 hrs after LPS challenge; type: functional; procedure, shortened: as §3
[14] = target: T1, C5a anaphylatoxin chemotactic receptor 1 (Homo sapiens); experiment: Antagonist activity at C5a receptor in human PMNC assessed as inhibition of C5a-induced chemotaxis at 1 nM after 2 hrs by microtiter format trans-well migration assay; type: functional; procedure, shortened: as §2
[15] = target: T1, C5a anaphylatoxin chemotactic receptor 1 (Homo sapiens); experiment: Antagonist activity at C5a receptor in human PMNC assessed as inhibition of C5a-induced chemotaxis at 1000 nM after 2 hrs by microtiter format trans-well migration assay; type: functional; procedure, shortened: as §2
[16] = target: C-C chemokine receptor type 5 (Homo sapiens) (UniProt P51681); experiment: Antagonist activity at CCR5 in human THP1 cells assessed as inhibition of CCL5-induced chemotaxis after 2 hrs by microtiter format trans-well migration assay; type: functional, cell-based; conditions: THP-1; procedure, shortened: as §2
THP-1 = experiment: Toxicity in human THP1 cells assessed as change in cell size at 1000 nM by forward scatter flow cytometry relative to control; type: cell-based; conditions: thp-1, 1 µM
[17] = target: T1, C5a anaphylatoxin chemotactic receptor 1 (Homo sapiens); experiment: Antagonist activity at C5a receptor in human PMNC assessed as inhibition of C5a-induced chemotaxis at 0.01 nM after 2 hrs by microtiter format trans-well migration assay; type: functional; procedure, shortened: as §2
[18] = target: C-X-C chemokine receptor type 4 (Homo sapiens) (UniProt P61073); experiment: Antagonist activity at CXCR4 in human THP1 cells assessed as inhibition of CXCL12-induced chemotaxis at 0.1 nM after 2 hrs by microtiter format trans-well migration assay; type: functional, cell-based; conditions: THP-1; procedure, shortened: as §2
[19] = target: T2, C-C chemokine receptor type 1 (Homo sapiens) (UniProt P32246); experiment: Antagonist activity at CCR1 in human THP1 cells assessed as inhibition of CCL3-induced chemotaxis at 10 nM after 2 hrs by microtiter format trans-well migration assay; type: functional, cell-based; conditions: THP-1; procedure, shortened: as §2
T2 sequence (whole entry): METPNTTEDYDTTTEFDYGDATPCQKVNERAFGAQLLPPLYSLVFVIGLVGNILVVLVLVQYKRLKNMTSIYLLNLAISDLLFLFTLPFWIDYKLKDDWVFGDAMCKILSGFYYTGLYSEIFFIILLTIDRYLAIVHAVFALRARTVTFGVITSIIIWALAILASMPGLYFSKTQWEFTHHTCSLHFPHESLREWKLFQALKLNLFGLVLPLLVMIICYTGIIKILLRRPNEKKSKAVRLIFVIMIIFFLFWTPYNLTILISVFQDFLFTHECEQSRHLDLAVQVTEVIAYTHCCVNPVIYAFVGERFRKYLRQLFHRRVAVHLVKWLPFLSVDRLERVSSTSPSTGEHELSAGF

[20] = target: C-X-C chemokine receptor type 4 (Homo sapiens) (UniProt P61073); experiment: Antagonist activity at CXCR4 in human THP1 cells assessed as inhibition of CXCL12-induced chemotaxis at 1000 nM after 2 hrs by microtiter format trans-well migration assay; type: functional, cell-based; conditions: THP-1; procedure, shortened: as §2
[21] = Antagonist activity at Interleukin-8 receptor in human PMNC assessed as inhibition of CXCL8-induced chemotaxis at 10 nM after 2 hrs by microtiter format trans-well migration assay; type: functional; procedure, shortened: as §2
[22] = Antagonist activity at Interleukin-8 receptor in human PMNC assessed as inhibition of CXCL8-induced chemotaxis at 0.1 nM after 2 hrs by microtiter format trans-well migration assay; type: functional; procedure, shortened: as §2

inhibition [4]: 8.5% | inhibition [8]: 99% | inhibition [9]: 81% | ED50 [16]: 0.9 nM | inhibition [18]: 13% | inhibition [19]: 98% | inhibition [20]: 112%
SMILES: CCCCCCCCCCC(C)(C)C(=O)N[C@H]1CCCCNC1=O
inhibition (INH) (Mus musculus [1]): 57% | inhibition (INH) (Mus musculus [2]): 12% | inhibition (INH) (Mus musculus [3]): 68% | inhibition (INH) (Mus musculus [5]): 63% | inhibition [6]: -3% | ED50 (Mus musculus [7]): 0.00015 mg/kg | ED50 (Mus musculus [10]): 0.3 mg/kg | inhibition (INH) (Mus musculus [11]): 44% | inhibition (INH) (Mus musculus [12]): 70% | inhibition (INH) (Mus musculus [13]): 18% | inhibition [14]: 17.5% | inhibition [15]: 26% | fold change (FC) (THP-1): 1.05 | inhibition [17]: 20% | inhibition at 0.01 µM [21]: 121% | inhibition at 0.0001 µM [22]: 12.5%
